# According to ChEMBL document CHEMBL4706591, “Diphenyl triazine hybrids inhibit α-synuclein fibrillogenesis: Design, synthesis and in vitro efficacy studies” (Eur J Med Chem, 2020):
# Activity calls are given as the source filed them. The rule behind the calls is not given here.
# What was measured:
# [1] = molecular target: Alpha-synuclein (Homo sapiens) (UniProt P37840); experiment: Inhibition of recombinant alpha-synuclein (unknown origin) aggregation expressed in Escherichia coli BL21 (DE3) cells at 1:1 compound-protein molar ratio measured for every 30 mins in presence of ThT by spectrofluorometry
# Method in brief: (§1)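 Recombinant α-syn from E. coli BL21(DE3), extracted by osmotic shock, purified on DEAE-Sepharose with 50–500 mM NaCl gradient. Run at 37 °C; Ex 440/Em 485 nm read every 30 min after 30 s orbital shaking, until plateau. Four wells each. Each well fitted to a sigmoid giving t1/2, kapp = 1/τ, and tlag from lag/elongation intercept, then averaged; Student's t-test.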
# [2] = molecular target: Alpha-synuclein (Homo sapiens) (UniProt P37840); experiment: Inhibition of recombinant alpha-synuclein (unknown origin) aggregation expressed in Escherichia coli BL21 (DE3) cells assessed as final plateau fluorescence at 1:1 compound-protein molar ratio measured for every 30 mins in presence of ThT by spectrofluorometry relative to control; method in brief: as §1
# [3] = Aggregation property of the compound assessed as change in ThT fluorescence in presence of Thioflavin T; assay type: physicochemical; conditions: 336 h; time 2 weeks
# Method in brief: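 Compound alone incubated with ThT without α-syn for over 2 weeks; ThT fluorescence monitored to exclude self-aggregation interference.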
# [4] = molecular target: Alpha-synuclein (Homo sapiens) (UniProt P37840); experiment: Inhibition of recombinant alpha-synuclein (unknown origin) aggregation expressed in Escherichia coli BL21 (DE3) cells assessed as elongation phase time at 1:1 compound-protein molar ratio measured for every 30 mins in presence of ThT by spectrofluorometry (reference value: 31.2 +/- 0.6 hrs); conditions: dose 70.0 µM; method in brief: as §1
# [5] = molecular target: Alpha-synuclein (Homo sapiens) (UniProt P37840); experiment: Inhibition of recombinant alpha-synuclein (unknown origin) aggregation expressed in Escherichia coli BL21 (DE3) cells assessed as lag time at 1:1 compound-protein molar ratio measured for every 30 mins in presence of ThT by spectrofluorometry (reference value: 15.1 +/- 0.9 hrs); method in brief: as §1
# [6] = molecular target: Alpha-synuclein (Homo sapiens) (UniProt P37840); experiment: Inhibition of recombinant alpha-synuclein (unknown origin) aggregation expressed in Escherichia coli BL21 (DE3) cells assessed as apparent elongation rate constant at 1:1 compound-protein molar ratio measured for every 30 mins in presence of ThT by spectrofluorometry (reference value: 108.7 +/- 1.8 10^-3/hr); method in brief: as §1
# [7] = molecular target: Alpha-synuclein (Homo sapiens) (UniProt P37840); experiment: Inhibition of recombinant alpha-synuclein (unknown origin) aggregation expressed in Escherichia coli BL21 (DE3) cells assessed as reduction in fluorescent labeled aggregates at 20 uM incubated for >=66 hrs by ThT dye based inverted fluorescence microscopic analysis; conditions: time hrs >=66
# Method in brief: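 After the ThT kinetic run (about 66 h), 10 µL of control or compound-incubated α-syn mixed with 20 µM ThT was placed on a glass slide under a coverslip. Imaged on an inverted fluorescence microscope, FITC filter, 100× oil objective, with constant laser power and intensity.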
# [8] = molecular target: Alpha-synuclein (Homo sapiens) (UniProt P37840); experiment: Disruption of recombinant preformed alpha-synuclein (unknown origin) aggregation expressed in Escherichia coli BL21 (DE3) at 20 uM incubated for 5 days by ThT dye based inverted fluorescence microscopic analysis; conditions: time 5.0 day
# Method in brief: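 Preformed α-syn aggregates incubated with compound at 1:1 molar ratio at 37 °C for 5 days, without ThT, in a sealed plate, one well each. Samples then stained with ThT and imaged on an inverted fluorescence microscope through a FITC filter with constant imaging parameters.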
# [9] = test system: MEF; experiment: Cytotoxicity against mouse MEF cells at 10 uM incubated for 24 hrs by MTT assay; assay type: cell-based
# Method in brief: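 MEF cells grown in DMEM with 10% FBS and 1% penicillin-streptomycin to about 80% confluency. Cells trypsinized, plated, and left 24 h at 37 °C in humidified CO2. Compound added at 10 µM in triplicate with DMSO vehicle control, 24 h. MTT 0.5 mg/mL for 4 h in dark, formazan dissolved in DMSO, absorbance read at 570 nm. Mean ± SEM of three independent replicates.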
# [10] = test system: MEF; experiment: Cytotoxicity against mouse MEF cells at 10 uM incubated for 24 hrs in presence of aggregated alpha-synuclein by MTT assay; assay type: cell-based
# Method in brief: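 MEF cells cultured and plated as for the compound-only cytotoxicity assay. Cells treated in triplicate for 24 h with monomeric α-syn, aggregated α-syn, or α-syn aggregated in presence of compound at 1:1. Viability read by MTT (0.5 mg/mL, 4 h, 570 nm). Mean ± SEM, three replicates; Student's t-test, p<0.05.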
# [11] = Solubility of the compound in sodium phosphate buffer at pH 7.4; assay type: physicochemical
SMILES,inhibition [1],inhibition [2] [%],Activity [3],T1/2 [4] [h],Tlag [5] [h],Kapp [6],inhibition [7],inhibition [8],solubility [11],Activity [9],Activity [10]
O=C(CSc1nnc(-c2ccccc2)c(-c2ccccc2)n1)N1CCN(c2ccnc3cc(Cl)ccc23)CC1,Active,> 50,Not Active,28.2,15.9,128 10^-3/hr,Active,Active,Insoluble,Non-Toxic,Toxic
CC(=O)Nc1ccc(S(=O)(=O)N2CCN(C(=O)CSc3nnc(-c4ccccc4)c(-c4ccccc4)n3)CC2)cc1F,Active,> 50,Not Active,28.1,14.9,121 10^-3/hr,Active,Active,Insoluble,Non-Toxic,Toxic
O=C(CSc1nnc(-c2ccccc2)c(-c2ccccc2)n1)N1CCN(S(=O)(=O)c2ccc(Cl)cc2Cl)CC1,Active,,Not Active,30.4,13.9,122 10^-3/hr,,,Insoluble,,
CC(=O)Nc1ccc(S(=O)(=O)N2CCN(C(=O)CSc3nnc(-c4ccccc4)c(-c4ccccc4)n3)CC2)cc1,Active,> 50,Not Active,27.5,14.6,86.6 10^-3/hr,Active,Active,Insoluble,Non-Toxic,Non-Toxic
Cc1ccc(S(=O)(=O)N2CCN(C(=O)CSc3nnc(-c4ccccc4)c(-c4ccccc4)n3)CC2)cc1,Active,< 40,Not Active,29.4,14.1,118 10^-3/hr,,,Insoluble,,

# Second part, led by results:
inhibition [1],inhibition [2] [%],Activity [3],T1/2 [4] [h],Tlag [5] [h],Kapp [6],inhibition [7],inhibition [8],solubility [11],SMILES,Activity [9],Activity [10]
Active,< 40,Not Active,27,14.4,120 10^-3/hr,Active,inactive,Insoluble,O=C(CSc1nnc(-c2ccccc2)c(-c2ccccc2)n1)N1CCN(S(=O)(=O)c2ccc(Br)cc2)CC1,Non-Toxic,Non-Toxic
Active,< 40,Not Active,29.1,15.3,123 10^-3/hr,,,Insoluble,O=C(CSc1nnc(-c2ccccc2)c(-c2ccccc2)n1)N1CCN(S(=O)(=O)c2ccccc2[N+](=O)[O-])CC1,,
Active,,Not Active,30,16.1,116 10^-3/hr,,,Insoluble,O=C(CSc1nnc(-c2ccccc2)c(-c2ccccc2)n1)N1CCN(S(=O)(=O)c2ccc3ccccc3c2)CC1,,
